This note sets out measurements from ChEMBL document CHEMBL1122301, “Bioisosteric design of conformationally restricted pyridyltriazole histamine H2-receptor antagonists” (J Med Chem, 1983).

In general, Kb refers to the equilibrium dissociation constant of an antagonist, usually derived from a functional assay. Low values mean higher antagonist affinity, high ones lower antagonist affinity. Usually logD stands for the decadic logarithm of the distribution of all forms, ionised or not, between an organic phase and buffer at a given pH. Read a high logD as a more lipophilic compound. One may read the pKa as the pH at which an ionisable group is half protonated.

Calls of active or inactive are those of the source. The rule behind the calls is not given here.

The test system of data set [1] is Canis familiaris. As to the kind of experiment: Acid antisecretory activity against pentagastrin-stimulated Heidenhain pouch dogs at a dose of 10 mg/kg after intravenous administration. The data set is classed as functional, Canis lupus familiaris. The gist of the method:
(§1)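 Pentagastrin was infused iv into a leg vein of fasted, conscious Heidenhain pouch dogs to give near-maximal acid output. Juice was collected every 30 min, ten collections in all, and acid was titrated (1.0 mL to pH 7.4, 0.1 N NaOH). The single iv dose was given at 90 min. Percent inhibition was the lowest post-dose acid output compared with the mean output just before dosing.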

Data set [2] addresses Histamine H2 receptor (Cavia porcellus) (UniProt P47747). As to the kind of experiment: Antagonistic activity against histamine H2 receptor from guinea pig atrium. Format: functional, tissue-based. As to conditions: Cardiac atrium.
Data set [3] has as its system Canis familiaris. As to the kind of experiment: Acid antisecretory activity against pentagastrin-stimulated Heidenhain pouch dogs at a dose of 23 mg/kg after intravenous administration. The data set is classed as functional, Canis lupus familiaris. The procedure, abridged:
as §1

The target of data set [4] is Histamine H2 receptor (Cavia porcellus) (UniProt P47747). The data set can be described thus: Antagonistic activity against histamine H2 receptor from guinea pig atrium; activity KB (Dissociation Constant) is negative. As to conditions: Cardiac atrium. Format: functional, tissue-based.
Histamine H2 receptor (Cavia porcellus), sequence (P47747 whole entry): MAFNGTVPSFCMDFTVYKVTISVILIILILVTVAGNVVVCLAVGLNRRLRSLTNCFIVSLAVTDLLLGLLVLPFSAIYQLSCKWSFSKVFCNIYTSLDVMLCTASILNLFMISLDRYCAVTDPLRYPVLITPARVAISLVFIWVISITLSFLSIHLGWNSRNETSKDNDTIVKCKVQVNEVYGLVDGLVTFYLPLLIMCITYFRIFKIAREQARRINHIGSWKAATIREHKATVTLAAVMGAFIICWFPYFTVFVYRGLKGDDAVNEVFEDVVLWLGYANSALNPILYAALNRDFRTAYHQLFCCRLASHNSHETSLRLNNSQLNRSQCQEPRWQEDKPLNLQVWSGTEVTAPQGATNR
Data set [5] relates to Canis familiaris. The data set can be described thus: Acid antisecretory activity against pentagastrin-stimulated Heidenhain pouch dogs at a dose of 25 mg/kg after intravenous administration. Format: functional, Canis lupus familiaris. The gist of the method:
as §1

For data set [6], the target named is Histamine H1 receptor (Cavia porcellus) (UniProt P31389). As to the kind of experiment: Relative antagonistic activity against Histamine H1 receptor.
Histamine H1 receptor (Cavia porcellus), sequence (P31389 whole entry): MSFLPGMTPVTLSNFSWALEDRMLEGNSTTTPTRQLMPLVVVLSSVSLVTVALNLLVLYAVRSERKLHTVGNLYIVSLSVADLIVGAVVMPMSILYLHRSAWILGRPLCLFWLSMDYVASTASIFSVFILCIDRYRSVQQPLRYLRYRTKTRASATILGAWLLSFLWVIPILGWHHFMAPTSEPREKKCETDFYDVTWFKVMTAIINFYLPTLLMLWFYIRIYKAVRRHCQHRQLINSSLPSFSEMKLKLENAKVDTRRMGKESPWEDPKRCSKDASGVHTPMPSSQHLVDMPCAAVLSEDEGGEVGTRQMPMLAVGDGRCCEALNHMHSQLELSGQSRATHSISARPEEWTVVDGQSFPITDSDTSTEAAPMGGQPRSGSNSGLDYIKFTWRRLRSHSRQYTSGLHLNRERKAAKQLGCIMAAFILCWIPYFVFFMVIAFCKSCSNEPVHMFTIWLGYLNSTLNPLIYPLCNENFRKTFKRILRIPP
Data set [7] shares this target. The data set can be described thus: Relative antagonistic activity against Histamine H1 receptor, NA is Inactive.
Data set [8] concerns Canis familiaris. As to the kind of experiment: Acid antisecretory activity against pentagastrin-stimulated Heidenhain pouch dogs after intravenous administration. The data set is classed as functional. As to conditions: Canis lupus familiaris, read-out: ID50 (the source's name). The procedure, abridged:
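Fasted, unanesthetized Heidenhain pouch dogs received a continuous pentagastrin infusion into a superficial leg vein at a near-maximal acid-stimulating dose. Gastric juice was collected at 30-min intervals, ten collections per dog. Acid was titrated on 1.0 mL to pH 7.4 with 0.1 N NaOH. Compound or vehicle was given iv at 90 min. ID50 came from linear regression of log dose on percent inhibition in n dogs.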

Data set [9] is described as follows: Log distribution coefficient between 1-octanol and aqueous buffer at pH of 9.2. The data set is classed as physicochemical. As to conditions: 1-octanol/aqueous buffer, pH 9.2.
Data set [10] in a line: Log distribution coefficient between 1-octanol and aqueous buffer at pH of 7.4. Format: physicochemical. As to conditions: 1-octanol/aqueous buffer, pH 7.4.
Data set [11] in a line: pKa ([…] constant) value at a physiological pH of 7.4. Format: physicochemical. As to conditions: pH 7.4. The gist of the method: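 Ionisation constants taken as the observed pH1/2 from titration at 23 °C. The dihydrochloride salts were titrated in water, and the free bases in 1:1 methanol–water.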
Data set [12] can be described thus: Log distribution coefficient between 1-octanol and aqueous buffer at specified pH of 9.2. As to conditions: 1-octanol/aqueous buffer, pH 9.2.
The test system of data set [13] is Canis familiaris. As to the kind of experiment: Acid antisecretory activity against pentagastrin-stimulated Heidenhain pouch dogs at a dose of 5 mg/kg after intravenous administration. Format: functional, Canis lupus familiaris. The procedure, abridged:
as §1

With `Nc1n[nH]c(-c2ccncc2)n1`, the Max inhibition with Canis familiaris [1] is 43%; in the data set with Canis familiaris [3] it was 73%. The Kb in data set [2] is 41.9 µM.
`Nc1n[nH]c(-c2cccnc2)n1`: the Max inhibition with Canis familiaris [1] was found to be 22%; in the data set on Canis familiaris [5], 11%. Also, the KB entry in data set [4] was “inactive”.
Consider `c1ccc(CN(Cc2c[nH]cn2)c2ccccc2)cc1`, for which the Relative activity in data set [6] is greater than 0.5.
The compound `c1ccc(CN(CC2=NCCN2)c2ccccc2)cc1` displayed a Relative activity in [6] greater than 1.
`c1ccc(CN(CCc2c[nH]cn2)Cc2ccccc2)cc1` displayed a Relative activity in data set [6] of 0.01.
As for `CN(C)CCN(Cc1ccccc1)Cc1ccccc1`, in [7], the outcome was inactive.
With `CN(C)CCN(Cc1ccccc1)c1ccccc1`, in [6], the Relative activity amounted to 1.
For `Nc1cc(-c2n[nH]c(N)n2)ccn1`, the Kb in data set [2] was determined as 2.22 µM. The ED50 in the data set with Canis familiaris [8] came to 2.35 mg/kg. Further, the figures for the logD in [9] and in [10] were -0.06 and 0.11, respectively.
For `CCNc1cc(-c2n[nH]c(N)n2)ccn1` the same measures were 0.235 µM, 0.87 mg/kg, 0.97 and 1.13.
For `CN/C(=N\CCSCc1nc[nH]c1C)NC#N` [CIMETIDINE], the pKa in [11] was determined as 7.02. For the same compound, in the data set on Canis familiaris [8], the ED50 was found to be 1.02 mg/kg. Moreover, the figures for the logD in data set [9] and in data set [12] were 0.4 and 0.54, respectively.
As for `Nc1n[nH]c(Cc2cccnc2)n1`, the Max inhibition in the data set with Canis familiaris [1] turned out to be 0%. In addition, the KB entry in [4] is “inactive”.
In the case of `Nc1n[nH]c(Cc2ccccn2)n1`, the values for the Max inhibition in the data set on Canis familiaris [1] and with Canis familiaris [13] were 0% and 18%, respectively. In addition, the KB result in data set [4] was “inactive”.
Turning to `Nc1n[nH]c(-c2ccccn2)n1`, the Max inhibition in the data set with Canis familiaris [1] and in the data set on Canis familiaris [13] was 0% each time. Moreover, in data set [4], the KB result is “inactive”.
Consider `Nc1n[nH]c(Cc2ccncc2)n1`, for which the Max inhibition stood at 26% with Canis familiaris [1] and 30% in the data set on Canis familiaris [5]. The KB result in data set [4] was “inactive”.
